Data from ChEMBL document CHEMBL4706770, “SD-91 as A Potent and Selective STAT3 Degrader Capable of Achieving Complete and Long-Lasting Tumor Regression” (ACS Med Chem Lett, 2021).
Calls of active or inactive are those of the source. The rule behind the calls is not given here.

Columns and labels:
[1] = biological target: Protein cereblon/Signal transducer and activator of transcription 3 (Homo sapiens, UniProt P40763+Q96SW2); assay: Protac activity at CRBN/STAT3 in human SU-DHL-1 cells assessed as degradation of STAT3 incubated for 4 hrs by western blot analysis; assay type: cell-based
Protein cereblon/Signal transducer and activator of transcription 3, sequence (P40763 whole entry): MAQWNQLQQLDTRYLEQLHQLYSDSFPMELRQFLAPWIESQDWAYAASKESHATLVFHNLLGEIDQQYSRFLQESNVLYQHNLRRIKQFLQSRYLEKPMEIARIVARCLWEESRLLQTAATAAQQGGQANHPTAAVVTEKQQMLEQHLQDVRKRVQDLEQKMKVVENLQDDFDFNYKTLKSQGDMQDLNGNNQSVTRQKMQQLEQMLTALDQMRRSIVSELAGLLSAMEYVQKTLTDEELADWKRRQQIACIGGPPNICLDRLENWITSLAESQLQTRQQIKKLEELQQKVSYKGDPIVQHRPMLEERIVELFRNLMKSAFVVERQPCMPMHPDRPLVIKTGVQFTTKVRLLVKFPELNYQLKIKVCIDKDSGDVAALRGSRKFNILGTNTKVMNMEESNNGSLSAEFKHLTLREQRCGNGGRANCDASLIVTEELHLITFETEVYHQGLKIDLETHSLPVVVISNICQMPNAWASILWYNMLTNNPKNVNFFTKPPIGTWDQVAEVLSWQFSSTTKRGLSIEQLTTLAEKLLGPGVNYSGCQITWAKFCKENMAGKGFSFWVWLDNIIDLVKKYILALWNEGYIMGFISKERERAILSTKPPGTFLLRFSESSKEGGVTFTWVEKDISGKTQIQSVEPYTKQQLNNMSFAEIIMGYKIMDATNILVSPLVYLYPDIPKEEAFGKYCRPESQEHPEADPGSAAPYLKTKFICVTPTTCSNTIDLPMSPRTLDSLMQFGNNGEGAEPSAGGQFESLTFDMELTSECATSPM
Protein cereblon/Signal transducer and activator of transcription 3, sequence (Q96SW2 whole entry): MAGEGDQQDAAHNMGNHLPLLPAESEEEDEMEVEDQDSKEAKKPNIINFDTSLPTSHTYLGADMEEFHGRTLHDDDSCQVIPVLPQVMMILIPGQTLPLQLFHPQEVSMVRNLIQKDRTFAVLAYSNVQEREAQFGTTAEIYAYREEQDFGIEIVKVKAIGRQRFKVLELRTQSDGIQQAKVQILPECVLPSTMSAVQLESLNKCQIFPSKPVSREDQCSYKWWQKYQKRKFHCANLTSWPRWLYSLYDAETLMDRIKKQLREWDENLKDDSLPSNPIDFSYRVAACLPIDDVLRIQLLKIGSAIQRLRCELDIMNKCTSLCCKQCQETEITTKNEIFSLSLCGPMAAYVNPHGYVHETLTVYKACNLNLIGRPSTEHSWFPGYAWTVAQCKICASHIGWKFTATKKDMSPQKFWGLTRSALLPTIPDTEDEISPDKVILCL
Method in brief: (§1)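 Cells treated 4 h with compounds across 25 nM to 100 μM; STAT proteins detected by Western blot with GAPDH as loading control; STAT3 DC50 estimated by densitometry of STAT3 relative to GAPDH. Applies to MOLM-16 for all STATs, and to SU-DHL-1 and SUP-M2 for STAT3.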

[2] = biological target: Protein cereblon/Signal transducer and activator of transcription 5A (Homo sapiens) (UniProt P42229+Q96SW2); assay: Protac activity at CRBN/STAT5 in human MOLM16 cells assessed as STAT5 degradation at 0.25 to 100 uM incubated for 4 hrs by Western blot analysis; assay type: cell-based; details: dose 0.25-100 µM; method in brief: as §1
Protein cereblon/Signal transducer and activator of transcription 5A (Homo sapiens), sequence (P42229 whole entry, looked up): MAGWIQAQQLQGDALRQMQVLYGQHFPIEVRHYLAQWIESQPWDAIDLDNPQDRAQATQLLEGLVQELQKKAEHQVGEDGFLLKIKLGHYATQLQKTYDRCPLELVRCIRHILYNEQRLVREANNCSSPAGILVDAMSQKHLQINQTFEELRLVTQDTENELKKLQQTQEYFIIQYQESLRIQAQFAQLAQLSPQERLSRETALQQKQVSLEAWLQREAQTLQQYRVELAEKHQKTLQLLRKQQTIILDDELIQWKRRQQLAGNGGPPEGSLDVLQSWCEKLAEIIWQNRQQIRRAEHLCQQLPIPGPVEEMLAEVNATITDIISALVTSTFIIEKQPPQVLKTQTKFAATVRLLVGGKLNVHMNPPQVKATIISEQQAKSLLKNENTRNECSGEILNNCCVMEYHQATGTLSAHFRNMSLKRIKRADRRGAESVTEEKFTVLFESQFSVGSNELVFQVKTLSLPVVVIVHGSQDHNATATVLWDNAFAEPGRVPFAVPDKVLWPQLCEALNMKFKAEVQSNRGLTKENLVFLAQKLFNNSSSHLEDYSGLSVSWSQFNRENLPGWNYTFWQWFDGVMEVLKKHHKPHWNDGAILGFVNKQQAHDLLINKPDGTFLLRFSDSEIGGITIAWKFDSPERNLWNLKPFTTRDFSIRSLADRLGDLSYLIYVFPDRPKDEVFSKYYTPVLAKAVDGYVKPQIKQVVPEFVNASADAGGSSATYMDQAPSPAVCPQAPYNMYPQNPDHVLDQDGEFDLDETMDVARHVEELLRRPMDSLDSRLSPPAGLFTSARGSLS
Protein cereblon/Signal transducer and activator of transcription 5A (Homo sapiens), sequence (Q96SW2 whole entry, looked up): as the sequence (Q96SW2 whole entry) above

[3] = biological target: T1, Protein cereblon/Signal transducer and activator of transcription 6 (Homo sapiens) (UniProt P42226+Q96SW2); assay: Protac activity at CRBN/STAT6 in human SU-DHL-1 cells assessed as STAT6 degradation at 0.25 to 100 uM incubated for 4 hrs by Western blot analysis; assay type: cell-based; details: dose 0.25-100 µM
T1 sequence (Q96SW2 whole entry partner, one chain of several): as the sequence (Q96SW2 whole entry) above

[4] = biological target: Protein cereblon/Signal transducer and activator of transcription 2 (Homo sapiens) (UniProt Q96SW2+P52630); assay: Protac activity at CRBN/STAT2 in human SUP-M2 cells […] at 0.25 to 100 uM incubated for 4 hrs by Western blot analysis; assay type: cell-based; details: SUPM2, dose lower 0.25 µM
Protein cereblon/Signal transducer and activator of transcription 2 (Homo sapiens), sequence (P52630 whole entry, looked up): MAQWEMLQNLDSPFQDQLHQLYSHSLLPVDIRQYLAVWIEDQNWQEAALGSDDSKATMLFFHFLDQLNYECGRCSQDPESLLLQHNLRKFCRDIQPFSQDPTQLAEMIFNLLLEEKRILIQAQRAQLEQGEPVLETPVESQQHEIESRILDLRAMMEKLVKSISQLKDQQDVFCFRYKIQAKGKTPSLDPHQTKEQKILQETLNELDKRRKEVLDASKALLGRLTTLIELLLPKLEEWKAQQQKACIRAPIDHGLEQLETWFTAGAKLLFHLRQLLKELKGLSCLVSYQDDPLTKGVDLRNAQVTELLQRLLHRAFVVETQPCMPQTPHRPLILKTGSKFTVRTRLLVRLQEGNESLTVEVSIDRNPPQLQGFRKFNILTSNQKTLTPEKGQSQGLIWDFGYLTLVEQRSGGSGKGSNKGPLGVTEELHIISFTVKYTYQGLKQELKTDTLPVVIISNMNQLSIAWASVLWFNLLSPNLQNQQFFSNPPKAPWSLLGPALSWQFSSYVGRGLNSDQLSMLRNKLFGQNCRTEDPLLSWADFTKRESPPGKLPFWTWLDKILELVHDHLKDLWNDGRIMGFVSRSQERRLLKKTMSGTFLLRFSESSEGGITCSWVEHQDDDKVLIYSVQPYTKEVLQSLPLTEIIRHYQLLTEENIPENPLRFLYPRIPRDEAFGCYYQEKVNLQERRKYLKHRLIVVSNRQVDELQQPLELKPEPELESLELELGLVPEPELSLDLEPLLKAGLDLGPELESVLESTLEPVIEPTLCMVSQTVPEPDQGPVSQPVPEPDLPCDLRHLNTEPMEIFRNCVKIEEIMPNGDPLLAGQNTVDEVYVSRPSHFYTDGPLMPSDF
Protein cereblon/Signal transducer and activator of transcription 2 (Homo sapiens), sequence (Q96SW2 whole entry, looked up): as the sequence (Q96SW2 whole entry) above

[5] = biological target: T1, Protein cereblon/Signal transducer and activator of transcription 6 (Homo sapiens); assay: Protac activity at CRBN/STAT6 in human SUP-M2 cells assessed as STAT6 degradation at 0.25 to 100 uM incubated for 4 hrs by Western blot analysis; assay type: cell-based; details: SUPM2, dose 0.25-100 µM
[6] = biological target: Protein cereblon/Signal transducer and activator of transcription 1-alpha/beta (Homo sapiens) (UniProt P42224+Q96SW2); assay: In vivo protac activity at CRBN/STAT1 degradation in SCID mouse xenografted with human MOLM16 cells assessed as reduction in STAT1 in tumor tissue at 50 mg/kg, iv measured after 24 hrs by immunoblotting analysis; assay type: functional, organism-based
Method in brief: (§2)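 SCID mice bearing MOLM-16 tumors given a single iv dose of 50 mg/kg or dosing vehicle. Tumor lysates immunoblotted for STAT3, STAT1 and STAT6 at time points from 1 h to at least 24 h.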

[7] = Drug uptake in SCID mouse xenografted with human MOLM16 cells assessed as (2-(((5S,8S,10aR)-8-(((S)-5-amino-1-(benzhydrylamino)-1,5-dioxopentan-2-yl)carbamoyl)-3-(8-(2-(2,6-dioxopiperidin-3-yl)-1-oxoisoindolin-4-yl)oct-7-yno yl)-6-oxodecahydropyrrolo[1,2-a][1,5]diazocin-5-yl)carbamoyl)-1H-indole-5-carbonyl)phosphonic acid level in tumor tissue at 50 mg/kg, iv measured after 6 hrs by LC-MS/MS; assay type: ADME, organism-based; details: in vivo
Method in brief: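 SCID mice bearing MOLM-16 xenografts given a single iv dose of 50 mg/kg. Concentrations of parent and hydrolysis product measured in plasma (ng/mL) and tumor tissue (ng/g) at 1, 6 and 24 h.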

[8] = (§3) Stability of compound in buffer pH 8 assessed as conversion to (2-(((5S,8S,10aR)-8-(((S)-5-amino-1-(benzhydrylamino)-1,5-dioxopentan-2-yl)carbamoyl)-3-(8-(2-(2,6-dioxopiperidin-3-yl)-1-oxoisoindolin-4-yl)oct-7-ynoyl)-6-oxodecahydropyrrolo[1,2-a][1,5]diazocin-5-yl)carbamoyl)-1H-indole-5-carbonyl)phosphonic acid by measuring half life at 37 degC by LC/MS/MS analysis; assay type: physicochemical
Method in brief: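 SD-36 incubated in pH 8 buffer at 37 °C; percentages of parent and hydrolysis products followed over time; half-life of conversion derived from the time course.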

[9] = as §3, with “Drug metabolism in” for “Stability of compound in”, “pH 4” for “pH 8”, “by measured after 2 days” for “by measuring half life”; details: time 2.0 day
Method in brief: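 Parent compound incubated in buffer at pH 4 or pH 8, at room temperature or 37 °C. Percentages of the parent, the hydrolysis product and the glutarimide ring-opened product followed over time, up to 96 h.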

[10] = biological target: T2, Signal transducer and activator of transcription 6 (Homo sapiens, UniProt P42226); assay: Binding affinity to human recombinant STAT6 assessed as dissociation constant incubated for 15 mins by biolayer interferometry
T2 sequence (P42226 whole entry): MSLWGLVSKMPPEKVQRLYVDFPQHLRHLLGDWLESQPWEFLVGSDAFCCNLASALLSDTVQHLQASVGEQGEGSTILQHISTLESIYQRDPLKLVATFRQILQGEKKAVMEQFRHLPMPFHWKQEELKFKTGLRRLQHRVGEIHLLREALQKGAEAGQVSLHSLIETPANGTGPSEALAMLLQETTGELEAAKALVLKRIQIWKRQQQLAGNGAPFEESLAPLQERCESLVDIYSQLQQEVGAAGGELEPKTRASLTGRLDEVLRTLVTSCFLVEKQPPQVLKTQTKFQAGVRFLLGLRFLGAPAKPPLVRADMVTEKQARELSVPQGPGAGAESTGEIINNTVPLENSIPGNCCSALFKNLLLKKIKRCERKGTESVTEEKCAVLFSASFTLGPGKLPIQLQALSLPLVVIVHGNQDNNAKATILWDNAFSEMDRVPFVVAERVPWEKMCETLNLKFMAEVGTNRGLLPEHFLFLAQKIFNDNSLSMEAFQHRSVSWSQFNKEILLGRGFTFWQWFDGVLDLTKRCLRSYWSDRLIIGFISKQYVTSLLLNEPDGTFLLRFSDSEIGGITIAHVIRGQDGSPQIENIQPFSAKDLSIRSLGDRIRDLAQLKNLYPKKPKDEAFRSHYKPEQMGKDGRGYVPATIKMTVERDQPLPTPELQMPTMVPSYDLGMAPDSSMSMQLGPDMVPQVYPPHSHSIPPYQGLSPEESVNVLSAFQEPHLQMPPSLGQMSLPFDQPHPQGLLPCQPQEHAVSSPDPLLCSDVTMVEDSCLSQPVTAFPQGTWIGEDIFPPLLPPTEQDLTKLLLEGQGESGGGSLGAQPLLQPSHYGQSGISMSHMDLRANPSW
Method in brief: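 Biolayer interferometry with recombinant human STAT1, STAT2, STAT3, STAT4, STAT5A, STAT5B or STAT6 proteins containing their SH2 domain. Compound run in 2× serial dilutions from 200 nM. Kd taken from steady-state fitting of equilibrium responses against concentration using a 1:1 binding model.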

[11] = biological target: Signal transducer and activator of transcription 3 (Homo sapiens, UniProt P40763); assay: Induction of STAT3 degradation in human MOLM-16 cells assessed as decrease in STAT3 level at 1 uM incubated for 4 hrs by proteomic analysis; assay type: cell-based; details: MOLM16
Signal transducer and activator of transcription 3, sequence (P40763 whole entry): as the sequence (P40763 whole entry) above
Method in brief: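 MOLM-16 cells treated with 1 or 10 μM for 4 h. Protein levels measured by quantitative proteomics across more than 7000 proteins.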

[12] = system: Mus musculus; assay: In vivo induction of STAT3 degradation in SCID mouse xenografted with human MOLM16 cells assessed as reduction in STAT3 in tumor tissue at 50 mg/kg, iv measured after 24 hrs by immunoblotting analysis; assay type: functional, organism-based; method in brief: as §2
[13] = Stability of the compound in complete cell culture medium measured upto 100 hrs by LC/MS/MS analysis; assay type: physicochemical
Method in brief: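 Compound incubated at 37 °C in the cell culture media used for cellular assays; percentages of parent and conversion products determined at time points up to 96 h.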

NC(=O)CC[C@H](NC(=O)[C@@H]1CC[C@@H]2CCN(C(=O)CCCCCC#Cc3cccc4c3CN(C3CCC(=O)NC3=O)C4=O)C[C@H](NC(=O)c3cc4cc(C(F)(F)P(=O)(O)O)ccc4[nH]3)C(=O)N21)C(=O)NC(c1ccccc1)c1ccccc1 (stereo partly drawn)
DC50 [1]: 0.061 µM
Activity [2]: inactive
Activity [3]: inactive
Activity [4]: inactive
Activity [5]: inactive
Activity [6]: inactive
Drug uptake [7]: 1750 ng/g
t1/2 [8]: 4 h
Drug metabolism [9]: 50%

NC(=O)CC[C@H](NC(=O)[C@@H]1CC[C@@H]2CCN(C(=O)CCCCCC#Cc3cccc4c3CN(C3CCC(=O)NC3=O)C4=O)C[C@H](NC(=O)c3cc4cc(C(=O)P(=O)(O)O)ccc4[nH]3)C(=O)N21)C(=O)NC(c1ccccc1)c1ccccc1 (stereo partly drawn)
Kd [10]: > 0.01 µM
Activity [11]: Active
Activity [12]: Active
Stabilty [13]: Stable
